Sampled rows, rich in hits. Any-hit rate of the full collection: about 2%.
HSP90 refold inh = HSP90 inhibitors, primary screen, cell lysate, luminescence | Rabbit reticulocyte lysate, luciferase refolding luminescence, 3 h | AID 1789, 2009 | hit rate 0.91% among 290,000 | inhibition, % at 5.6 µM;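 active = inhibition above the screen-wide mean plus 3 SD, computed separately per campaign, cut at about 16% in these data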;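 note: inhibitors lower the luminescence because luciferase stays unfolded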
STAT3 activator = IL-6 driven STAT3 reporter potentiators, primary screen, U3A cells, luciferase, luminescence, MLSCN library. IL-6 STAT3-luciferase reporter; 100% = signal with IL-6 EC80 alone. activation (% of control), % at 5.6 µM. hit rate 0.91% among 190,000. AID 871, 2007;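 active = activation above the screen-wide mean of compound activation plus 3 SD, cut at about 130% in these data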
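Detection: reporter luminescence signal / Assay system: STAT1-lacking human U3A cells, STAT3 luciferase reporter / Incubation: compound pre-incubation 1 h before IL-6, then 6 h stimulation at 37 °C / Control set: IL-6-only high control / Read-out: % activation relative to IL-6 control / Probe or stimulus: Interleukin-6, 33 ng/mL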
STAT3 blocker = IL-6 driven STAT3 reporter inhibitors, primary screen, U3A cells, luciferase, luminescence, MLSCN library; IL-6 STAT3-luciferase reporter; host cell line lacks STAT1; inhibition, % at 5.5 µM; hit rate 0.89% among 190,000;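 active = inhibition above the mean inhibition across all screened compounds plus 3 SD, cut at about 44% in these data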
STAT1 inh-1 = STAT1 signaling inhibitors, primary screen, cell-based, HTS, luciferase reporter. inhibition, % at 5.5 µM. AID 920, 2007. hit rate 0.35% among 200,000. NIH 3T3 STAT1-luciferase reporter, IFN-gamma, luminescence;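 active = inhibition above a set limit, the mean inhibition across all tested compounds plus 3 SD, cut at about 34% in these data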
STAT1 inh-2 = STAT1 signaling inhibitors, confirmation, cell-based, HTS, luciferase reporter; shares compounds with STAT1 inh-1; NIH 3T3 STAT1-luciferase reporter, IFN-gamma, luminescence; inhibition, % at 5.5 µM; hit rate 55% among 200; AID 1263, 2008;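 active = triplicate mean inhibition exceeding the hit cutoff computed for the primary STAT1 screen, cut at about 35% in these data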
NFkB inh = NF-kB reporter inhibitors, TNF-alpha stimulated, counter-screen for STAT1 inhibitor project, cell-based, HEK293T, luciferase luminescence. shares compounds with STAT1 inh-1. TNF-alpha induced. inhibition, % at 5.7 µM. hit rate 30% among 200;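 active = inhibition above the mean of solvent-only control wells plus 3 SD of those wells, cut at about 15% in these data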
STAT3 inh STAT1c = STAT3 reporter inhibition by STAT1 hits, counter-screen for STAT1 inhibitor project, U3A cells, luciferase, luminescence, triplicate; shares compounds with STAT1 inh-1; IL-6 STAT3 luciferase reporter; cells lacking STAT1; inhibition, % at 5.7 µM; hit rate 20% among 200; AID 1310, 2008;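 active = inhibition above the mean of solvent-only control wells plus 3 SD, set per campaign, cut at about 25% in these data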
Numbers stand for hits; . = inactive; / = not tested or not shown.

SMILES	HSP90 refold inh	STAT3 activator	STAT3 blocker	STAT1 inh-1	STAT1 inh-2	NFkB inh	STAT3 inh STAT1c
CCN(c1cccc(C(F)(F)F)c1)S(=O)(=O)c1ccc2c(c1)CCN2C(=O)C1CC1	.	.	.	.	/	/	/
CCOC(=O)c1c(C)nc2sc3c(=O)n(-c4ccc(OC)cc4)nnc3c2c1-c1ccc(OC)cc1	.	.	.	50	48	.	.
CC1(C)CC2CC(C)(CN2S(=O)(=O)c2cccc(N)c2)C1 (configuration not stated)	.	.	.	.	/	/	/
Cc1ccc(S(=O)(=O)N2CCN(C(=O)c3cc4c(C)nn(-c5ccccc5)c4s3)CC2)cc1	.	.	.	.	/	/	/
COc1ccc2[nH]c3c(=O)n4c(nc3c2c1)SCCC4	.	.	.	37	.	.	.
O=[N+]([O-])c1ccc(S(=O)(=O)Nc2nnc(C(F)(F)F)s2)cc1	.	/	/	/	/	/	/
O=C(O)c1cccc(N/N=C/c2cccnc2)c1	.	.	.	40	.	31	.
Fc1ccccc1CNc1ncnc2sccc12	.	/	/	/	/	/	/
Cc1nn(Cc2ccccc2Cl)c(C)c1NC(=O)C1C2CCC(O2)C1C(=O)O (configuration not stated)	.	.	.	.	/	/	/
Oc1cccc(/C=N/Nc2cccc3cccnc23)c1	.	.	.	49	.	.	.
CC1(c2ccccc2)CC(c2ccccc2)=Nc2ccccc2N1 (configuration not stated)	.	/	/	/	/	/	/
COc1ccc(N2CCN(C(=O)C3CCN(C(=O)c4ccc([N+](=O)[O-])cc4)CC3)CC2)cc1	.	/	/	/	/	/	/
O=C(CSc1nc2ccccc2c(=O)n1Cc1ccco1)N1CCCC1	.	.	.	37	.	.	.
C#Cc1ccc([C@@H]2C=C(C(=O)OCC=C)O[C@H](OCC)[C@H]2CCCO)cc1	.	/	/	37	.	.	.
CCOC(=O)N1CCN(C(=O)c2ccc(NC(=O)c3ccc(C)cc3)cc2)CC1	.	.	.	68	61	.	.
O=C(CCl)N(c1ccccc1)c1ccccc1	.	.	.	36	36	24	.
Cc1ccccc1NC(=O)C(=Cc1ccc(C(=O)O)cc1)C(=O)Nc1ccccc1C	.	.	.	41	46	.	.
COc1ccccc1-c1cc(C(F)(F)F)nc(S(=O)(=O)CCCC(=O)N2CCOCC2)n1	.	.	.	43	44	.	.
Cc1cc(C)c(C(=O)C(C)OC(=O)c2ccc(Cl)nc2)cc1C (configuration not stated)	.	/	/	/	/	/	/
CC(C)COc1ccc(C/C(N)=N/n2cnnc2)cc1	.	.	.	35	.	.	39
CCOC(=O)N1CCN(C(=S)NC(=O)c2cc(Br)ccc2Cl)CC1	.	.	.	44	.	.	.
Cc1cccc(CCN(CC(=O)NCc2ccc(F)cc2)C(=O)c2csnn2)c1	.	/	/	/	/	/	/
Cc1ccc(C(=O)Nc2cccc(N(C)S(C)(=O)=O)c2)cc1S(=O)(=O)Nc1ccccc1	.	.	.	40	34	.	.
COc1cccc(NC(=O)CSc2nnc(-c3cc(C)n(-c4ccccc4)c3C)o2)c1	.	.	.	40	.	.	.
Nc1nnc(SCC(=O)Nc2cccc3ccccc23)s1	.	/	/	/	/	/	/
SMILES	HSP90 refold inh	STAT3 activator	STAT3 blocker	STAT1 inh-1	STAT1 inh-2	NFkB inh	STAT3 inh STAT1c
CC(OC(=O)CCC(=O)N1CCN(S(=O)(=O)c2ccc3ccccc3c2)CC1)C(=O)NC(N)=O (configuration not stated)	.	/	/	/	/	/	/
O=C(CN1CCC(c2nc3ccccc3s2)CC1)N1CCCCC1	.	.	.	.	/	/	/
CCN(CC(=O)NCc1ccc(Cl)cc1)C(=O)/C=C/c1cccs1	.	.	.	68	.	.	.
COc1cccc(-c2nc(CS(=O)CC(=O)NC(C)CCc3ccccc3)c(C)o2)c1 (configuration not stated)	.	/	/	/	/	/	/
NS(=O)(=O)c1ccc(CCNC(=O)c2ccc(C#CC3(O)CCCCC3)cc2)cc1	.	.	.	52	.	.	.
COc1ccc(-c2cc(C(F)(F)F)nc(S(=O)(=O)CCCC(=O)Nc3cccc(O)c3)n2)cc1OC	.	.	.	38	39	.	.
CC(C(=O)NCc1ccccc1)n1cc([N+](=O)[O-])cn1 (configuration not stated)	.	/	/	/	/	/	/
Cc1ccc(-n2nc(C(=O)O)c3ccccc3c2=O)cc1C	.	.	.	54	49	.	.
CCn1c(=O)c2cc(C(=O)N3CCOCC3)sc2c2ccccc21	.	.	.	.	/	/	/
CCn1c(=O)c2cc(C(=O)N3CCCC3)sc2c2ccccc21	.	/	/	56	47	.	.
COc1cccc(-n2nnnc2S(C)(=O)=O)c1	.	.	.	35	44	.	.
O=C(O)c1ccccc1C(=O)Nc1ccc(Oc2cccc3ccccc23)cc1	.	.	.	63	.	23	.
CCOn1c(=O)c(=O)n(OC)c2ccccc21	.	/	/	/	/	/	/
Cc1cc(O)ccc1N1C(=O)c2cccc3cc([N+](=O)[O-])cc(c23)C1=O	.	.	.	46	.	.	.
CC(=O)Nc1ccc2c(CSc3nnc(N)s3)cc(=O)oc2c1	.	/	/	/	/	/	/
CCNc1nc(NC(C)(C)C)nc(N2CCCCC2)n1	.	.	.	39	.	.	.
CCn1c(/C=C2/C(=O)N(C)c3ccccc32)nc2ccccc2c1=O	.	.	.	.	/	/	/
Cc1cc(C(=O)NC2CCCc3c2cnn3-c2ccc(C(C)(C)C)cc2)nn1C (configuration not stated)	.	/	/	/	/	/	/
COc1ccccc1Nc1nc(-c2c(C)nc3ncccn23)cs1	.	.	.	39	36	.	30
Cc1cc(=O)oc2c(C)c(OCC(=O)NCCCN3CCOCC3)ccc12	.	/	/	/	/	/	/
C#Cc1ccc([C@H]2C=C(C(=O)OCC=C)O[C@@H](OCC)[C@@H]2CCCO)cc1	.	/	/	56	36	.	.
Cc1sc(-c2ccccn2)nc1OC(=O)c1ccc(F)cc1F	.	.	.	74	50	24	.
O=C(N[C@@H]1C[C@H]2CC[C@@H]1C2)c1ccco1	.	/	/	/	/	/	/
Cc1ccc(N2C(=O)[C@@H]3C(c4cccnc4)=NO[C@@H]3C2=O)cc1	.	/	/	/	/	/	/
CCn1c(C)c(Br)c(=O)c(C(=O)OC)c1-c1ccc(Cl)cc1	.	/	/	/	/	/	/
O=c1cc(CSc2nc3ccccc3c(=O)[nH]2)c2ccc(O)cc2o1	.	.	.	69	52	.	.
COCCn1nnnc1C(C(C)C)N1CCSCC1 (configuration not stated)	.	.	.	.	/	/	/
COc1ccc(CCNC(=O)Cn2c(=O)n(-c3ccc(C)c(F)c3)c(=O)c3sccc32)cc1OC	.	.	.	52	45	16	.
O=C(C1CCCCC1)N1CCc2ccccc21	.	.	.	.	/	/	/

Screening results (PubChem BioAssay)
